Experimental data taken from article PMC2831464 (Clinical cancer research : an official journal of the …, 2010).
“And” between values parts separate entries of the source, which are not always exact repeats. Identical values can stand only once. “Also recorded” adds a separate entry of the source.

Assays:
[1] = tested on: UGT1A8; conditions: cited from earlier work
[2] = Plasma pharmacokinetics of AR-67 lactone and carboxylate; format: in vivo, human; conditions: for Cmax, total: observed at 45 min of 1-hr infusion
Summary of the method: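 Test compound was given as a 1-h IV infusion daily × 5. Heparinized blood was drawn on days 1 and 4 of cycle 1: pre-dose, 5, 45 and 65 min, and 1.5, 2, 4, 6, 8 and 24 h after infusion start. Plasma lactone and carboxylate were quantified by validated HPLC-fluorescence. Parameters were noncompartmental. Cmax was the observed 45-min value. Half-life required ≥3 elimination-phase points.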

[3] = tested on: UGT1A1; conditions: cited from earlier work
[4] = day 1 cycle 1, 1.2 mg/m^2 (n=2), mean
[5] = day 1 cycle 1, 1.67 mg/m^2 (n=3), mean
[6] = day 1 cycle 1, 2.34 mg/m^2 (n=3), mean
[7] = day 1 cycle 1, 3.23 mg/m^2 (n=3), mean
[8] = day 1 cycle 1, 4.5 mg/m^2 (n=1)
[9] = day 1 cycle 1, 6.3 mg/m^2 (n=1)
[10] = day 1 cycle 1, 7.5 mg/m^2 (n=7), mean
[11] = day 1 cycle 1, 8.9 mg/m^2 (n=4), mean
[12] = day 1 cycle 1, 12.4 mg/m^2 (n=2), mean
[13] = day 4 cycle 1, 1.2 mg/m^2 (n=1)
[14] = day 4 cycle 1, 1.67 mg/m^2 (n=3), mean
[15] = day 4 cycle 1, 2.34 mg/m^2 (n=3), mean
[16] = day 4 cycle 1, 3.23 mg/m^2 (n=3), mean
[17] = day 4 cycle 1, 4.5 mg/m^2 (n=1)
[18] = day 4 cycle 1, 6.3 mg/m^2 (n=1)
[19] = day 4 cycle 1, 7.5 mg/m^2 (n=7), mean
[20] = day 4 cycle 1, 8.9 mg/m^2 (n=4), mean
[21] = day 4 cycle 1, 12.4 mg/m^2 (n=2), mean

## CC[C@@]1(O)C(=O)OCc2c1cc1n(c2=O)Cc2c-1nc1ccc(O)cc1c2[Si](C)(C)C(C)(C)C [AR-67, 7-t-butyldimethylsilyl-10-hydroxycamptothecin]
[1]
  metabolism by UGT1A8: extensively metabolized
[2]; 1.2–12.4 mg/m^2/day
  clearance with increasing dosage: clearance was constant
[2]; all patients, dexamethasone co-treatment
  decrease in AUC between days 1 and 4: ~ 20%
[2]; daily × 5 dosing, cycle 1
  drug accumulation on day 4: No drug accumulation was observed; also recorded: no evidence of accumulation
[2]; [4]
  Clearancetotal: 13.8 L/hr/m^2
  Lactone AUC(0−∞): 81 ng·h/mL
  Total AUC(0−∞): 88 ng·h/mL
  Vss, total: 7.4 L/m^2
  Cmax, total: 77.6 ng/mL
[2]; [5]
  Clearancetotal: 13.2 L/hr/m^2
  Lactone AUC(0−∞): 117 ng·h/mL
  Total AUC(0−∞): 128 ng·h/mL
  Vss, total: 13.1 L/m^2
  Cmax, total: 96.9 ng/mL
[2]; [6]
  Clearancetotal: 14.1 L/hr/m^2
  Lactone AUC(0−∞): 186 ng·h/mL
  Total AUC(0−∞): 201 ng·h/mL
  Vss, total: 13.5 L/m^2
  Cmax, total: 158.9 ng/mL
[2]; [7]
  Clearancetotal: 11.6 L/hr/m^2
  Lactone AUC(0−∞): 269 ng·h/mL
  Total AUC(0−∞): 290 ng·h/mL
  Vss, total: 9.6 L/m^2
  Cmax, total: 221.9 ng/mL
[2]; [8]
  Clearancetotal: 21 L/hr/m^2
  Lactone AUC(0−∞): 179 ng·h/mL
  Total AUC(0−∞): 214 ng·h/mL
  Vss, total: 32.7 L/m^2
  Cmax, total: 117.8 ng/mL
[2]; [9]
  Clearancetotal: 12.9 L/hr/m^2
  Lactone AUC(0−∞): 334 ng·h/mL
  Total AUC(0−∞): 490 ng·h/mL
  Vss, total: 51.6 L/m^2
  Cmax, total: 168.5 ng/mL
[2]; [10]
  Clearancetotal: 13.1 L/hr/m^2
  Lactone AUC(0−∞): 498 ng·h/mL
  T(1/2)total: 1.4 h
  Total AUC(0−∞): 581 ng·h/mL
  Vss, total: 18.7 L/m^2
  Cmax, total: 349.7 ng/mL
[2]; [11]
  Clearancetotal: 18.9 L/hr/m^2
  Lactone AUC(0−∞): 471 ng·h/mL
  T(1/2)total: 1.6 h
  Total AUC(0−∞): 502 ng·h/mL
  Vss, total: 30.1 L/m^2
  Cmax, total: 290.6 ng/mL
[2]; [12]
  Clearancetotal: 15.8 L/hr/m^2
  Lactone AUC(0−∞): 686 ng·h/mL
  T(1/2)total: 1.1 h
  Total AUC(0−∞): 786 ng·h/mL
  Vss, total: 18.1 L/m^2
  Cmax, total: 464.7 ng/mL
[2]; day 1 cycle 1, All dosage levels (N=26), mean
  Clearancetotal: 14.5 ±4.1 L/hr/m^2 and 14.5 L/hr/m^2
[2]; day 1 cycle 1, All dosage levels, mean
  T(1/2)total: 1.4 h
[2]; [13]
  Clearancetotal: 23.6 L/hr/m^2
  Lactone AUC(0−∞): 49 ng·h/mL
  Total AUC(0−∞): 51 ng·h/mL
  Vss, total: 15.6 L/m^2
  Cmax, total: 51.6 ng/mL
[2]; [14]
  Clearancetotal: 16.7 L/hr/m^2
  Lactone AUC(0−∞): 109 ng·h/mL
  Total AUC(0−∞): 115 ng·h/mL
  Vss, total: 16.3 L/m^2
  Cmax, total: 74.6 ng/mL
[2]; [15]
  Clearancetotal: 15.3 L/hr/m^2
  Lactone AUC(0−∞): 137 ng·h/mL
  Total AUC(0−∞): 154 ng·h/mL
  Vss, total: 7.9 L/m^2
  Cmax, total: 137.8 ng/mL
[2]; [16]
  Clearancetotal: 13.3 L/hr/m^2
  Lactone AUC(0−∞): 236 ng·h/mL
  Total AUC(0−∞): 255 ng·h/mL
  Vss, total: 10.6 L/m^2
  Cmax, total: 195 ng/mL
[2]; [17]
  Clearancetotal: 24.2 L/hr/m^2
  Lactone AUC(0−∞): 149 ng·h/mL
  Total AUC(0−∞): 186 ng·h/mL
  Vss, total: 45.3 L/m^2
  Cmax, total: 82.5 ng/mL
[2]; [18]
  Clearancetotal: 14.7 L/hr/m^2
  Lactone AUC(0−∞): 327 ng·h/mL
  Total AUC(0−∞): 429 ng·h/mL
  Vss, total: 35.3 L/m^2
  Cmax, total: 166.4 ng/mL
[2]; [19]
  Clearancetotal: 16.8 L/hr/m^2
  Lactone AUC(0−∞): 411 ng·h/mL
  T(1/2)total: 1.8 h
  Total AUC(0−∞): 478 ng·h/mL
  Vss, total: 25.6 L/m^2
  Cmax, total: 308.6 ng/mL
[2]; [20]
  Clearancetotal: 18.6 L/hr/m^2
  Lactone AUC(0−∞): 397 ng·h/mL
  T(1/2)total: 1.4 h
  Total AUC(0−∞): 507 ng·h/mL
  Vss, total: 27.5 L/m^2
  Cmax, total: 276.7 ng/mL
[2]; [21]
  Clearancetotal: 19.8 L/hr/m^2
  Lactone AUC(0−∞): 551 ng·h/mL
  T(1/2)total: 1.7 h
  Total AUC(0−∞): 663 ng·h/mL
  Vss, total: 28.9 L/m^2
  Cmax, total: 358.5 ng/mL
[2]; day 4 cycle 1, All dosage levels (N=25), mean
  Clearancetotal: 17.4 ±5.2 L/hr/m^2 and 17.4 L/hr/m^2
[2]; day 4 cycle 1, All dosage levels, mean
  T(1/2)total: 1.6 h
[2]; human plasma, mean (±SD)
  lactone form as share of the total AR-67 AUC (lactone + carboxylate): 87.5% and ~ 87.5%
[2]; p=0.0031, Wilcoxon signed rank
  increase of mean clearance of total AR-67 from day 1 to day 4: 20%
[2]; patients, iv
  elimination half-life: ~ 1.4 hr
[2]; plasma, MTD cohort
  elimination profile: bi-exponential profile
[2]; plasma, at each time point, all patients
  share of the total concentration in the lactone form: Greater than 80%
[3]
  UGT1A1 mediated glucuronidation: does not undergo
